A selection: hits, their analogues and other compounds. The true share with any hit is near 3.1%.
V-ATPase pHluor – regulators of yeast V-ATPase proton transport. S. cerevisiae, pHLuorin cytosolic pH fluorescence. response, % at 10 µM. hit rate 0.37% among 350,000. AID 504577; in the data active = response mostly above about 7.3%, no sharp cut-off; inactive = mostly below about 5.4%; also: actives read high
aDG glyco act – increases alpha dystroglycan glycosylation; Pro5-aDG cells, alpha-DG glycosylation AlphaScreen (IIH6); 0% Pro5, 100% B10-LARGE cell signal; activation, % at 10 µM; hit rate 0.22% among 360,000; AID 624168;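 active = activation of at least 8% versus controls, or a plate z-score of at least 8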;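 also: Pro5 are CHO cells carrying HIG-tagged alpha-DG that lacks glycosylation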
Hep lipid drop – modulators of hepatic lipid droplet formation; AML12 mouse hepatocytes, oleate lipid droplets, BODIPY imaging; inhibition, % at 6.5 µM; hit rate 0.4% among 240,000; AID 1656;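 active = lipid droplet intensity inhibited by at least 50%, with more than 500 cells counted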
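System: AML12 hepatocytes (mouse). Probe or stimulus: oleic acid at 100 µM to induce lipid droplet formation. Times: overnight treatment with compound plus oleate. Detection: Image-based BODIPY and DAPI two-channel analysis. Evaluation: percent inhibition of filter-corrected integrated lipid droplet intensity per well.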
ADAM17 inh – inhibits human ADAM17; P78536; hit rate 0.83% among 370,000; recombinant ADAM17, EDANS/DABCYL FRET peptide cleavage; inhibition, % at 6.95 µM; AID 720648;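 active = inhibition above the mean of compounds lying between control limits plus 3 SD, set per campaign, cut at about 8.5% in these data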;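 also: 0% = DMSO-only wells as the low control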
ADAM10 inh – ADAM10 inhibition, QFRET primary screen; O14672; recombinant ADAM10, EDANS/DABCYL FRET peptide cleavage, 3 h; inhibition, % at 7 µM; hit rate 0.62% among 370,000;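 active = inhibition above a per-campaign cutoff equal to the mean of compounds falling between control-based bounds plus 3 SD, cut at about 20% in these data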;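 also: 0% = DMSO wells while the 100% control is not disclosed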
Target sequence (O14672 214-748 limits assumed): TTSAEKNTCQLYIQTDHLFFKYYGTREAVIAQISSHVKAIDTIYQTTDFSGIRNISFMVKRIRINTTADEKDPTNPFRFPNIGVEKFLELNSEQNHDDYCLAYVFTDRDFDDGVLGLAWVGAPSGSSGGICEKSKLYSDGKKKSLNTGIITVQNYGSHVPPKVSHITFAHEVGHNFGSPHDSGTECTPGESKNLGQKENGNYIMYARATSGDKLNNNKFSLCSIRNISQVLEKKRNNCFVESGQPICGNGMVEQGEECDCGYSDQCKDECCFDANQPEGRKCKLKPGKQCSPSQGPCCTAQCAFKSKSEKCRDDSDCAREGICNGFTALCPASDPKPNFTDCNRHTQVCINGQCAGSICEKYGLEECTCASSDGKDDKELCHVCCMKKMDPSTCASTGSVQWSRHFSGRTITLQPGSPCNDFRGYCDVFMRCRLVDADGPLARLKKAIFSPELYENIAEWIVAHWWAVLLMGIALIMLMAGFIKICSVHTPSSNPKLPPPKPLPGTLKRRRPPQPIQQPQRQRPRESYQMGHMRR
MPTP inh – blocks calcium-induced mitochondrial swelling. isolated mouse mitochondria, Ca2+ swelling absorbance, 30 min. inhibition, % at 10 µM. hit rate 1.4% among 360,000;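 active = inhibition of 50% or more, scaled per plate between neutral and stimulator controls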;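 also: 0% = DMSO wells given calcium and 100% = 1 mM EGTA wells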
ADAM10 ctr – inhibits human ADAM10 in ADAM17 exosite counter-screen | recombinant ADAM10, EDANS/DABCYL FRET peptide cleavage, 3 h | inhibition, % at 6.95 µM | hit rate 47% among 2,900 | shares compounds with ADAM17 inh | AID 743256;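 active = mean inhibition over the triplicate runs exceeds the activity threshold set in the earlier primary screen, cut at about 20% in these data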;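 also: 0% = DMSO wells and 100% = marimastat wells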
ADAM17 confirm – human ADAM17 inhibition, confirmation. shares compounds with ADAM17 inh. recombinant ADAM17, EDANS/DABCYL QFRET peptide cleavage. inhibition, % at 6.95 µM. hit rate 65% among 2,900. AID 743257;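 active = mean inhibition across replicates above the hit cutoff set in the primary screen, cut at about 8.5% in these data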;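 also: 0% = DMSO wells and 100% = marimastat wells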
Numbers without * were called inactive; nt = no result given.

SMILES	V-ATPase pHluor	aDG glyco act	Hep lipid drop	ADAM17 inh	ADAM10 inh	MPTP inh	ADAM10 ctr	ADAM17 confirm
Cc1ccc2c(c1)C1CS(=O)(=O)N(CC(C)C)C(=O)N1C2 (stereo unspecified)	nt	nt	nt	-1.3	3.7	nt	nt	nt
COc1ccc(C(C)(O)c2nc(-c3ccc4ccccc4c3)cs2)cc1 (stereo unspecified)	nt	-0.1	nt	8.8*	14.6	2.1	7.3	5.5
Cc1ccc(S(=O)(=O)N(C(=O)c2ccncc2)c2ccc(OC(=O)c3ccncc3)c3ccccc23)cc1	1.3	0.4	-30.2	8.9*	2.2	0.6	37.0*	19.4*
CCN(CC)CCOC(=O)c1ccc(NC(=O)c2cn(-c3ccccc3)nc2-c2cccs2)cc1	-0.3	-0.4	-3.8	4.2	10.4	6.5	nt	nt
O=C(Cn1c(-c2ccccc2)noc1=O)Nc1ccc(N2CCCCCC2)cc1	7.9	-0.6	nt	11.1*	16.7	-1.1	23.9*	16.8*
CCOc1ccc(CCNC(=O)COC(=O)c2cccc(OC)c2O)cc1OCC	6.4	0.3	39.0	-0.4	-1.2	-4.7	nt	nt
Cc1cnc(NC(=O)COc2ccccc2Cl)s1	-2.2	0.0	nt	-1.6	-8.9	-0.7	nt	nt
C=C(C)COc1ccc(-c2n[nH]c(C)c2-c2ccc(Br)cc2)c(O)c1	-1.0	-0.2	nt	11.2*	18.1	7.2	22.1*	12.4*
CCCN1C(=O)c2ccc(C(=O)Nc3cc(C)on3)cc2C1=O	-2.4	0.0	2.0	9.7*	-0.2	-0.5	-2.5	-3.5
CCCNC(=O)C(Cc1cccc(OC)c1)NC(=O)c1ccc(C#N)cc1 (stereo unspecified)	-3.2	-0.1	nt	-1.3	3.0	-1.9	nt	nt
O=C(N1CCCC1)n1ncc(-c2ccc(-c3ccccc3)cc2)n1	nt	nt	nt	-5.6	-11.6	nt	nt	nt
C#CCOCCOCCOCCNc1nc(N2CCOCC2)nc(N2CCN(C(=O)[C@H](CCC(=O)O)n3cc(C(N)CO)nn3)CC2)n1 (stereo partly specified)	nt	nt	nt	-8.1	-20.5	nt	nt	nt
COc1ccccc1N1CCN(c2nc(N)c(C#N)c(CC#N)c2C#N)CC1	-3.5	-0.1	nt	20.1*	11.6	1.3	10.2	10.6*
Cc1ccc(NC(=O)CSc2ncnc3ccccc23)cc1S(=O)(=O)N1CCOCC1	-0.5	0.4	1.6	0.1	-6.0	24.0	nt	nt
COc1cccc(CN(C)C(=O)c2cc(COc3ccc(-n4cncn4)cc3)on2)c1	5.6	1.0	1.3	8.7*	7.8	31.4	3.1	4.4
Nn1c(SCc2cccc3ccccc23)nnc1-c1cc(-c2ccc(Cl)cc2)n[nH]1	nt	nt	nt	-2.0	-8.0	nt	nt	nt
CCN(CC)C(=O)CC[C@@H]1CC[C@]2(CCCN(Cc3ccc(Cl)cc3)C2)O1	nt	nt	nt	-1.5	-3.3	nt	nt	nt
CC1=C(C(=O)OCCNC(=O)c2ccccc2O)C(c2ccccc2[N+](=O)[O-])C(C(=O)OCC2CCCO2)=C(C)N1 (stereo unspecified)	4.1	0.5	2.2	13.3*	15.0	3.1	16.3	7.3
Cc1[nH]c2ccccc2c1/C=N\NC(=O)CNc1ccc2c(c1)OCO2	1.8	-0.3	-22.1	12.9*	6.6	0.1	-1.8	7.2
Cc1ccc(OCc2cc(C(=O)N3CCCCCCC3)no2)cc1C	1.6	0.1	-1.8	-2.9	5.1	0.0	nt	nt
CC(C)CC(CCOCCO)NC(=O)OCc1ccccc1[N+](=O)[O-] (stereo unspecified)	nt	nt	nt	-4.2	-10.6	nt	nt	nt
O=C(OCc1ccccc1)N1CCC2CC1c1ccc(Cl)cc12 (stereo unspecified)	1.4	1.0	nt	-2.1	-20.0	-1.5	nt	nt
C[C@H](O)[C@@H]1CN2CCc3ccc(-c4ccc5c(c4)OCO5)cc3[C@@H]2C[C@@H]1N(C)CC1CCCCC1	nt	nt	nt	-1.9	-4.9	nt	nt	nt
CCCCn1c(/C=C/c2ccco2)nc2ccccc21	-0.2	0.6	-8.2	-14.1	-51.2	-1.8	nt	nt
CCOc1ccc(-c2[nH]ncc2-c2ccc(OC)c(OC)c2)c(O)c1	-2.1	0.2	nt	5.1	2.0	-1.8	nt	nt
SMILES	V-ATPase pHluor	aDG glyco act	Hep lipid drop	ADAM17 inh	ADAM10 inh	MPTP inh	ADAM10 ctr	ADAM17 confirm
Nc1n[nH]c(N)c1N=Nc1ccc(Cl)cc1	-1.4	-0.4	3.9	10.5*	16.6	0.5	2.1	2.1
CCSC1=C(C#N)C(c2ccccc2Cl)C(C(=O)c2cccs2)C(O)(C(F)(F)F)N1 (stereo unspecified)	2.5	-0.2	-1.3	3.9	5.8	-1.8	nt	nt
COc1ccc(/C=C/S(=O)(=O)NCc2ccccc2)c(CNC(=O)OC(C)(C)C)c1	nt	nt	nt	3.9	6.7	nt	nt	nt
CCOC(=O)CCn1c(CC(=O)OCC)nc2ccccc21	5.0	0.1	nt	-0.6	3.4	0.6	nt	nt
Cc1ccc(S(=O)(=O)N2CCOCC2)cc1C(=O)NC1CCCC1	1.4	-0.1	1.7	0.7	1.2	-0.4	nt	nt
CN1CCCN(C(=O)C2CCN(c3ncnc4c3sc3cccc(F)c34)CC2)CC1	nt	nt	nt	-4.6	-50.8	nt	nt	nt
C[C@H](CO)N1C[C@H](C)[C@@H](CN(C)C)Oc2c(NC(=O)CCC(F)(F)F)cccc2C1=O	-0.1	-0.1	nt	10.0*	1.4	-1.0	-3.0	2.3
C#CCN1CC(N(C)CCOC(=O)c2ccc([N+](=O)[O-])cc2)CS1(=O)=O (stereo unspecified)	nt	nt	nt	3.9	8.6	nt	nt	nt
CC(C)C(=O)Oc1ccc(CO)cc1[C@H](CCN(C(C)C)C(C)C)c1ccccc1	nt	nt	nt	1.1	-3.5	nt	nt	nt
COc1ccc(Nc2oc(COc3ccc(OC)cc3)nc2C#N)cc1	0.5	0.2	-2.1	9.1*	14.0	7.1	13.0	5.6
COc1ccc(NC(=O)CN(C)C(=O)/C=C/c2cn(-c3ccccc3)nc2-c2ccc(C)cc2)cc1	-1.1	0.4	nt	12.7*	4.7	-1.9	2.1	10.2*
CCc1nonc1NC(=O)c1oc2ccc(F)cc2c1C	3.9	-0.4	2.3	-1.0	-1.8	-0.9	nt	nt
COc1cc(NC(=O)Nc2cccc3cccnc23)cc(OC)c1OC	-1.0	-0.1	nt	13.2*	13.2	1.8	7.4	7.4
O=C(O)c1ccc2c(c1)N(Cc1cccc(F)c1)C(=O)CS2	0.0	-0.2	nt	8.9*	14.8	0.4	3.9	3.0
CCOc1ccc(-c2[nH]ncc2-c2ccc(Cl)cc2)c(O)c1	-5.4	0.1	8.2	9.9*	15.4	1.4	12.4	11.6*
CC(C)(C)OC(=O)NCCOC(=O)c1[nH]cnc1C(=O)NCc1ccccc1	0.9	-0.4	nt	10.8*	11.5	-0.6	5.6	2.1

Screening results from PubChem.
